One assay deals with Cannabinoid receptor 1 (Mus musculus, UniProt P47746). As to the kind of experiment: Displacement of [3H]CP-55940 from CB1 receptor in CD1 mouse brain. In kind it is tissue-based. Put shortly:
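Membranes from male CD-1 mouse brain (minus cerebellum) for CB1 or spleen for CB2, prepared in ice-cold TME buffer (50 mM Tris-HCl, 1 mM EDTA, 3.0 mM MgCl2, pH 7.4). 30–80 μg protein incubated with 0.5–1 nM [3H]CP-55,940, 1 h, 30 °C, with 5 mg/mL fatty-acid-free BSA. Nonspecific binding defined by 1 μM CP-55,940. Filtration, scintillation counting. IC50 from sigmoid fit converted to Ki. Triplicate, ≥5 experiments.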
In general terms: Loss of bound radioactivity is the signal in a displacement assay; it reports binding, not function.

Another assay deals with Cannabinoid receptor 2 (Mus musculus, UniProt P47936). As to the kind of experiment: Displacement of [3H]CP-55940 from CB2 receptor in CD1 mouse spleen. In kind it is tissue-based. In outline: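 Membranes from male CD-1 mouse brain (minus cerebellum) for CB1 or spleen for CB2, prepared in ice-cold TME buffer (50 mM Tris-HCl, 1 mM EDTA, 3.0 mM MgCl2, pH 7.4). Filtration, scintillation counting. IC50 from sigmoid fit converted to Ki. Triplicate, ≥5 experiments.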

Assay [1] has as its target Cannabinoid receptor (Mus musculus) (UniProt P47746+P47936). Put plainly: Selectivity for CB1 receptor over CB2 receptor in CD1 mouse. In kind it is protein assay.
Assay [2] has as its system Mus musculus. As to the kind of experiment: Effect on upper gastrointestinal motility in CD1 mouse at 0.1 mg/kg, ip. In kind it is functional, organism-based. Details: dose 0.1 mg/kg. Put shortly:
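Male CD-1 mice (20–35 g), n = 15–20 per group. Drug in saline with 0.1% Tween-80 (12.5 mL/kg) given ip 30 min before intragastric red carmine (6 wt %/v in 0.5% methylcellulose, 0.3 mL/mouse). Mice killed 20 min later. Distance reached by the marker head expressed as % of small intestine length (pylorus to ileocaecal junction). Mean ± SEM.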

Assay [3] deals with Mus musculus. Put plainly: Reversal of 0.5 mg/kg WIN-55212-2-induced inhibitory effect on upper gastrointestinal motility in CD1 mouse at 0.1 mg/kg ip. In kind it is functional, organism-based. Put shortly:
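Male CD-1 mice, n = 15–20 per group. Test drug 0.1 mg/kg ip given 10 min before WIN 55,212-2 (0.5 mg/kg ip), both in saline with 0.1% Tween-80. Intragastric carmine marker 20 min after agonist; mice killed 20 min later. Transit measured as % of small intestine length travelled by marker. ANOVA with Newman–Keuls test.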

The subject of assay [4] is Mus musculus. Put plainly: Increase in upper gastrointestinal motility in CD1 mouse at 0.5 to 1 mg/kg, ip. In kind it is functional. The conditions noted are these: dose mg/kg 0.5-1; route intraperitoneal. Put shortly:
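Male CD-1 mice (20–35 g), n = 15–20 per group. Compound given ip in saline with 0.1% Tween-80, 30 min before intragastric red carmine marker (6% suspension in 0.5% methylcellulose, 0.3 mL/mouse). Killed 20 min later. Distance travelled by the marker head expressed as % of small-intestine length (pylorus to ileocaecal junction). Group mean ± SEM versus vehicle-treated mice, by ANOVA/Newman–Keuls.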

The source made the active and inactive calls. The calls are words filed in the database; no cut-off is given here.

As a reminder, the Ki is the equilibrium dissociation constant of an inhibitor or competing ligand from its target. A higher Ki goes with a looser hold on the target.

Chain of Cannabinoid receptor 2 (P47936 whole entry): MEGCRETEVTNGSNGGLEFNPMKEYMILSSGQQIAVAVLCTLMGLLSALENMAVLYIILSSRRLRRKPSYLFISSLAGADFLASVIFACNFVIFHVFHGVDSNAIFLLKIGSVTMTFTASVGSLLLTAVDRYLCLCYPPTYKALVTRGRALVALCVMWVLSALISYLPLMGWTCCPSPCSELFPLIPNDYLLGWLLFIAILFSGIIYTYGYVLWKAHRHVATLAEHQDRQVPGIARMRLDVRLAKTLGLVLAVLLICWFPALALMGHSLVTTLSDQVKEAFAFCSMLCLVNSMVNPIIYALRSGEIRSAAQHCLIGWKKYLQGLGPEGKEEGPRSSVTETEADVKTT
Chain of Cannabinoid receptor 1 (P47746 whole entry): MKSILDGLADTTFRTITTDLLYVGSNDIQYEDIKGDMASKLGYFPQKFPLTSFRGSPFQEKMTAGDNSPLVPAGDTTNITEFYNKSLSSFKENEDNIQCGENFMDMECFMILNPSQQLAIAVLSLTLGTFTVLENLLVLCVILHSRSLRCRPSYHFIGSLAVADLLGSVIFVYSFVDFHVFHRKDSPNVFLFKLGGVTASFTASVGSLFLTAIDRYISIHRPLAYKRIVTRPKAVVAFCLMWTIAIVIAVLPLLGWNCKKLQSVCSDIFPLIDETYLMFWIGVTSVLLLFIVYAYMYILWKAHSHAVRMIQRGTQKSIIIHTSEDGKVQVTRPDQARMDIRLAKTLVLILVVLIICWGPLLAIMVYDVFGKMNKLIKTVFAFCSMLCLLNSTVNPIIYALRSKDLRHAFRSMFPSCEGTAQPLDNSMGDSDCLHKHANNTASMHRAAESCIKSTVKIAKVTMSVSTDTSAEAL
Chain of Cannabinoid receptor (Mus musculus) (P47746 whole entry, looked up): as the sequence (P47746 whole entry) above
Chain of Cannabinoid receptor (Mus musculus) (P47936 whole entry, looked up): as the sequence (P47936 whole entry) above

As for `Cc1ccc(NC(=O)c2nn(-c3ccc(Cl)cc3Cl)c3c2CCCc2cc(Cl)ccc2-3)cc1`, the inhibitory constant (Ki) on Cannabinoid receptor 1 was 5.74 nM (antagonist); on Cannabinoid receptor 2, 65 nM (antagonist). For the same compound, the Ratio Ki in assay [1] turned out to be 11.3.
On the same counts, the results for `O=C(NN1CCCCC1)c1nn(-c2ccc(Cl)cc2Cl)c2c1CCCc1cc(Br)ccc1-2` are 0.008 nM (antagonist), 37 nM (antagonist) and 4620.
As to `O=C(NN1CCCCC1)c1nn(-c2ccc(Cl)cc2Cl)c2c1CCCc1c(Cl)cccc1-2`, the inhibitory constant (Ki) on Cannabinoid receptor 1 is recorded as 9.84 nM (antagonist); at Cannabinoid receptor 2, 31.6 nM (antagonist). The Ratio Ki in assay [1] worked out at 3.21.
On the same counts, the results for `O=C(NN1CCCCC1)c1nn(-c2ccc(Cl)cc2Cl)c2c1CCc1cc(Cl)ccc1-2` are 14.8 nM (antagonist), 227 nM (antagonist) and 15.3.
On to `O=C(NN1CCCCCC1)c1nn(-c2ccc(Cl)cc2Cl)c2c1CCCc1cc(Cl)ccc1-2`, for which the Ki on Cannabinoid receptor 1 was 0.001 nM (antagonist); at Cannabinoid receptor 2 it was 2 nM (antagonist). For the same compound, the Ratio Ki in assay [1] was determined as 2000. The outcome in the assay with Mus musculus [2] was inactive. Also, the outcome in the assay with Mus musculus [3] was Active. Also, the Activity in the assay with Mus musculus [4] is on record as 65%.
As to `O=C(NN1CCCCC1)c1nn(-c2ccc(Cl)cc2Cl)c2c1CCCc1ccc(Cl)cc1-2`, the values for the Ki at Cannabinoid receptor 1 and on Cannabinoid receptor 2 were 31.2 nM (antagonist) and 26.8 nM (antagonist), respectively. Also, in assay [1], the Ratio Ki was 0.86.
The like results for `COc1ccc(NC(=O)c2nn(-c3ccc(Cl)cc3Cl)c3c2CCCc2cc(Cl)ccc2-3)cc1` were, in that order, 0.013 nM (antagonist), 43.3 nM (antagonist) and 3300.
On the same counts, the results for `O=C(NN1CCCCC1)c1nn(-c2ccc(Cl)cc2Cl)c2c1CCCc1ccccc1-2` are 168 nM (antagonist), 18.1 nM (antagonist) and 0.11.
With `O=C(Nc1ccccc1)c1nn(-c2ccc(Cl)cc2Cl)c2c1CCCc1cc(Cl)ccc1-2`, the Ki at Cannabinoid receptor 1 is 4.35 nM (antagonist); on Cannabinoid receptor 2 it was 1.45 nM (antagonist). The Ratio Ki in assay [1] was 0.33.
On the same counts, the results for `O=C(NN1CCCC1)c1nn(-c2ccc(Cl)cc2Cl)c2c1CCCc1cc(Cl)ccc1-2` are 0.004 nM (antagonist), 45 nM (antagonist) and 11200.
On the same counts, the results for `O=C(NN1CCCCC1)c1nn(-c2ccc(Cl)cc2Cl)c2c1Cc1cc(Cl)ccc1-2` are 2050 nM (antagonist), 0.34 nM (antagonist) and 0.000166.
On the same counts, the results for `O=C(NC1CCCCC1)c1nn(-c2ccc(Cl)cc2Cl)c2c1CCCc1cc(Cl)ccc1-2` are 0.3 nM (antagonist), 0.65 nM (antagonist) and 2.16.
On to `O=C(NN1CCCCC1)c1nn(-c2ccc(Cl)cc2Cl)c2c1CCCc1cc(Cl)ccc1-2`, for which the inhibition constant (Ki) at Cannabinoid receptor 1 was 0.00035 nM (antagonist); at Cannabinoid receptor 2 it was 21 nM (antagonist). For the same compound, the Ratio Ki in assay [1] was found to be 60000.
On the same counts, the results for `O=C(Nc1ccc(Cl)cc1)c1nn(-c2ccc(Cl)cc2Cl)c2c1CCCc1cc(Cl)ccc1-2` are 2.5 nM (antagonist), 79 nM (antagonist) and 31.6.
As to `Cc1ccc2c(c1)CCCc1c(C(=O)NN3CCCCC3)nn(-c3ccc(Cl)cc3Cl)c1-2`, the results for the inhibitory constant (Ki) on Cannabinoid receptor 1 and at Cannabinoid receptor 2 were 0.0052 nM (antagonist) and 0.46 nM (antagonist), respectively. Moreover, in assay [1], the Ratio Ki came to 88.5.
Turning to `O=C(Nc1ccc(Cl)c(Cl)c1)c1nn(-c2ccc(Cl)cc2Cl)c2c1CCCc1cc(Cl)ccc1-2`, the Ki on Cannabinoid receptor 1 is 25.8 nM (antagonist); at Cannabinoid receptor 2, above 500 nM.
`Cc1ccc2c(c1)CCCc1c(C(=O)NN3CCCC3)nn(-c3ccc(Cl)cc3Cl)c1-2`: the Ki is 0.11 nM (antagonist) at Cannabinoid receptor 1 and 386 nM (antagonist) at Cannabinoid receptor 2. Also, the Ratio Ki in assay [1] turned out to be 3510.

(Values after ChEMBL document CHEMBL1139485, “Tricyclic pyrazoles. 3. Synthesis, biological evaluation, and molecular modeling of analogues of the cannabinoid antagonist 8-chloro-1-(2',4'-dichlorophenyl)-N-piperidin-1-yl-1,4,5,6-tetrahydrobenzo[6,7]cyclohepta[1,2-c]pyrazole-3-carboxamide” (J Med Chem, 2005).)
